Source: ChEMBL document CHEMBL1122280, “Analogues of hycanthone and lucanthone as antitumor agents” (1983)

Experiments:
P388 [1] = experiment: In vivo antitumor activity against P-388 lymphocytic leukemia in mice treated with a dose of 25 mg/kg; type: functional, Mus musculus
Method in brief: (§1)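 Mice bearing P-388 leukemia were dosed once daily for 5 days, or once daily for 9 days for the two reference parent drugs. Activity is expressed as a T/C value.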

P388 [2] = experiment: In vivo antitumor activity against P-388 lymphocytic leukemia in mice treated with a dose of 50 mg/kg; type: functional, Mus musculus; method in brief: as §1
P388 [3] = experiment: In vivo antitumor activity against P-388 lymphocytic leukemia in mice treated with a dose of 12.5 mg/kg; type: functional, Mus musculus; method in brief: as §1
P388 [4] = experiment: In vivo antitumor activity against P-388 lymphocytic leukemia in mice treated with a dose of 25 mg/kg for 2 days; type: functional, Mus musculus; conditions: in the assay text read “for 5 days” for “for 2 days”
P388 [5] = experiment: In vivo antitumor activity against P-388 lymphocytic leukemia in mice treated with a dose of 100 mg/kg for 2 days; type: functional, Mus musculus; conditions: in the assay text read “for 5 days” for “for 2 days”
P388 [6] = experiment: In vivo antitumor activity against P-388 lymphocytic leukemia in mice treated with a dose of 50 mg/kg for 2 days; type: functional, Mus musculus; conditions: in the assay text read “for 5 days” for “for 2 days”
P388 [7] = experiment: In vivo antitumor activity against P-388 lymphocytic leukemia in mice treated with a dose of 200 mg/kg for 5 days
P388 [8] = experiment: In vivo antitumor activity against P-388 lymphocytic leukemia in mice treated with a dose of 75 mg/kg for 2 days; type: functional, Mus musculus
Method in brief: (§2)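 P-388 leukemia-bearing mice received the drug on only 2 days, day 1 and day 4 after inoculation. Activity is expressed as a T/C value.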

P388 [9] = experiment: In vivo antitumor activity against P-388 lymphocytic leukemia in mice treated with a dose of 9.88 mg/kg for 2 days; type: functional, Mus musculus; method in brief: as §2
P388 [10] = experiment: In vivo antitumor activity against P-388 lymphocytic leukemia in mice treated with a dose of 37.5 mg/kg for 2 days; type: functional, Mus musculus; method in brief: as §2
P388 [11] = experiment: In vivo antitumor activity against P-388 lymphocytic leukemia in mice treated with a dose of 18.75 mg/kg for 2 days; type: functional, Mus musculus; method in brief: as §2
P388 [12] = experiment: In vivo antitumor activity against P-388 lymphocytic leukemia in mice treated with a dose of 100 mg/kg; type: functional, Mus musculus; method in brief: as §1
P388 [13] = experiment: In vivo antitumor activity against P-388 lymphocytic leukemia in mice treated with a dose of 200 mg/kg; type: functional, Mus musculus; method in brief: as §1
P388 [14] = experiment: In vivo antitumor activity against P-388 lymphocytic leukemia in mice treated with a dose of 60 mg/kg; type: functional, Mus musculus; method in brief: as §1

For CCN(CC)CCNc1ccc(C)c2oc3ccc(O)cc3c(=O)c12, the T/C (P388 [1]) was 106, the T/C (P388 [2]) was 117 and the T/C (P388 [3]) was 106.

CN(C)CCNc1ccc(CO)c2sc3ccc(O)cc3c(=O)c12 gave a T/C (P388 [4]) of 160, a T/C (P388 [5]) of 194 and a T/C (P388 [6]) of 175. The T/C (P388 [7]) was 222.

In the case of CCN(CC)CCNc1ccc(CO)c2sc3ccc(O)cc3c(=O)c12, the T/C (P388 [8]) is reported as 207, the T/C (P388 [9]) is reported as 163 and the T/C (P388 [10]) is reported as 179. The T/C (P388 [11]) was 207.

With Cc1ccc(NCCN(C)C)c2c(=O)c3cc(O)ccc3oc12 the T/C (P388 [1]) was 106, the T/C (P388 [2]) was 108 and the T/C (P388 [3]) was 99.

Molecule CCN(CC)CCNc1ccc(CO)c2oc3ccc(O)cc3c(=O)c12 has a T/C (P388 [2]) of 181, a T/C (P388 [12]) of 214 and a T/C (P388 [13]) of 163.

Molecule CN(C)CCNc1ccc(CO)c2sc3ccccc3c(=O)c12 has a T/C (P388 [1]) of 94, a T/C (P388 [2]) of 114 and a T/C (P388 [12]) of 150.

CN(C)CCNc1ccc(CO)c2oc3ccc(O)cc3c(=O)c12 gave a T/C (P388 [2]) of 170 and a T/C (P388 [13]) of 128.

Molecule CCN(CC)CCNc1ccc(CO)c2sc3ccccc3c(=O)c12 [HYCANTHONE] has a T/C (P388 [14]) of 165.

Work on CCN(CC)CCNc1ccc(C)c2sc3ccccc3c(=O)c12 [LUCANTHONE] yielded a T/C (P388 [12]) of 158.
